Reference: ChEMBL document CHEMBL1123369, “Synthesis and structure-activity relationships of new arylfluoronaphthyridine antibacterial agents” (1986)
In brackets after ≈: the same amount, converted by molar mass.

Legend:
Assay type in all cases: functional
Enterococcus faecium = assay: In vitro antibacterial activity against Streptococcus faecium ATCC 8043
How it was run: (§1)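 Twofold agar dilution in brain-heart infusion agar, test range 200 to 0.005 µg/mL, made from a 2000 µg/mL stock. Organisms grown overnight in BHI broth at 36 °C. About 10⁴ organisms inoculated per plate, then incubated 18 h at 36 °C. MIC taken as the lowest concentration giving no visible growth.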

Escherichia coli = assay: In vitro antibacterial activity against Escherichia coli Juhl; how it was run: as §1
Staphylococcus aureus [1] = assay: In vitro antibacterial activity against Staphylococcus aureus ATCC 6538P; how it was run: as §1
Klebsiella pneumoniae = assay: In vitro antibacterial activity against Klebsiella pneumoniae 8045; how it was run: as §1
Pseudomonas aeruginosa [2] = assay: compound was evaluated in vitro for the antibacterial activity against Pseudomonas aeruginosa 5007; how it was run: as §1
Acinetobacter sp. = assay: In vitro antibacterial activity against Acinetobacter species CMX669; how it was run: as §1
Klebsiella aerogenes = assay: In vitro antibacterial activity against Enterobacter aerogenes ATCC 13048; how it was run: as §1
Staphylococcus aureus [3] = assay: In vitro antibacterial activity against Staphylococcus aureus CMX 686B; how it was run: as §1
[4] = tested on: Staphylococcus epidermidis; assay: In vitro antibacterial activity against Staphylococcus epidermidis 3519; how it was run: as §1
Streptococcus pyogenes = assay: In vitro antibacterial activity against Streptococcus pyogenes 930; how it was run: as §1
Pseudomonas aeruginosa [5] = assay: In vitro antibacterial activity against Pseudomonas aeruginosa K799/WT; how it was run: as §1
Pseudomonas aeruginosa [6] = assay: In vitro antibacterial activity against Pseudomonas aeruginosa 5007; how it was run: as §1
Mus musculus [7] = assay: In vivo dose(po) inhibiting systemic infections caused by Pseudomonas aeruginosa 5007 in mice.
How it was run: (§2)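 CF-1 female mice, about 20 g. Infected ip with 0.5 mL of an 18-h BHI culture diluted in 5% hog gastric mucin to 100× LD₅₀. LD₅₀ set by 10-fold dilutions (Reed–Muench, day 6). Compound given in water or dilute NaOH, sc or po, total dose split at 1 and 5 h post-infection. At least 3 dose levels, 10 mice each. Deaths followed 6 days. ED₅₀ from day-6 cumulative mortality by trimmed Logit, with 95% confidence limits.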

Mus musculus [8] = assay: In vivo dose(sc) inhibiting systemic infections caused by Staphylococcus aureus NCTC 10649 in mice.; how it was run: as §2
Mus musculus [9] = assay: In vivo antibacterial activity against systemic infection caused by Pseudomonas aeruginosa 5007 in mice.; how it was run: as §2
Mus musculus [10] = assay: In vivo dose(po) inhibiting systemic infections caused by Staphylococcus aureus NCTC 10649 in mice.; how it was run: as §2
Mus musculus [11] = assay: In vivo antibacterial activity against systemic infection caused by Staphylococcus aureus NCTC 10649 in mice.; how it was run: as §2
Mus musculus [12] = assay: In vivo dose(sc) inhibiting systemic infections caused by Pseudomonas aeruginosa 5007 in mice.; how it was run: as §2
Mus musculus [13] = assay: In vivo antibacterial activity against systemic infection caused by Escherichia coli Juhl in mice.; how it was run: as §2
Mus musculus [14] = assay: In vivo dose(po) inhibiting systemic infections caused by Escherichia coli Juhl in mice.; how it was run: as §2
Mus musculus [15] = assay: In vivo dose(sc) inhibiting systemic infections caused by Escherichia coli Juhl in mice.; how it was run: as §2

Row | MIC (Enterococcus faecium) [µg/mL] | MIC (Escherichia coli) [µg/mL] | MIC (Staphylococcus aureus [1]) [µg/mL] | MIC (Klebsiella pneumoniae) [µg/mL] | MIC (Acinetobacter sp.) [µg/mL] | MIC (Klebsiella aerogenes) [µg/mL] | MIC (Staphylococcus aureus [3]) [µg/mL] | MIC [4] [µg/mL] | MIC (Streptococcus pyogenes) [µg/mL] | MIC (Pseudomonas aeruginosa [5]) [µg/mL] | MIC (Pseudomonas aeruginosa [6]) [µg/mL] | MIC (Mus musculus [9]) [µg/mL] | MIC (Mus musculus [11]) [µg/mL] | SMILES | ED50 (Mus musculus [7]) [mg/kg] | ED50 (Mus musculus [8]) [mg/kg] | ED50 (Mus musculus [10]) [mg/kg] | ED50 (Mus musculus [12]) [mg/kg] | further results
1 | 3.1 (≈ 7.74 µM) | 0.2 (≈ 0.5 µM) | 0.2 (≈ 0.5 µM) | 0.1 (≈ 0.25 µM) | 0.2 (≈ 0.5 µM) | 0.2 (≈ 0.5 µM) | 0.2 (≈ 0.5 µM) | 0.39 (≈ 0.974 µM) | 3.1 (≈ 7.74 µM) | 1.56 (≈ 3.9 µM) | – | – | – | CN1CCN(c2nc3c(cc2F)c(=O)c(C(=O)O)cn3-c2ccc(F)cc2)CC1 | – | – | – | – | MIC (Pseudomonas aeruginosa [2]): 1.56 µg/mL (≈ 3.9 µM)
2 | 50 (≈ 136 µM) | 0.2 (≈ 0.543 µM) | 1.56 (≈ 4.23 µM) | 0.1 (≈ 0.271 µM) | 1.56 (≈ 4.23 µM) | 0.39 (≈ 1.06 µM) | 1.56 (≈ 4.23 µM) | 1.56 (≈ 4.23 µM) | 6.2 (≈ 16.8 µM) | 1.56 (≈ 4.23 µM) | 1.56 (≈ 4.23 µM) | – | – | O=C(O)c1cn(-c2ccccc2)c2nc(N3CCNCC3)c(F)cc2c1=O | – | – | – | – | –
3 | 3.1 (≈ 8.02 µM) | 0.05 (≈ 0.129 µM) | 0.39 (≈ 1.01 µM) | 0.1 (≈ 0.259 µM) | 0.39 (≈ 1.01 µM) | 0.1 (≈ 0.259 µM) | 0.39 (≈ 1.01 µM) | 0.78 (≈ 2.02 µM) | 1.56 (≈ 4.04 µM) | 0.39 (≈ 1.01 µM) | – | 0.39 (≈ 1.01 µM) | 0.25 (≈ 0.647 µM) | O=C(O)c1cn(-c2ccc(F)cc2)c2nc(N3CCNCC3)c(F)cc2c1=O | 19.9 | 1.6 | 7.5 | 6.9 | MIC (Mus musculus [13]): 0.05 µg/mL (≈ 0.129 µM); MIC (Pseudomonas aeruginosa [2]): 0.39 µg/mL (≈ 1.01 µM); ED50 (Mus musculus [14]): 2.8 mg/kg; ED50 (Mus musculus [15]): 1 mg/kg
4 | 1.56 (≈ 3.73 µM) | 0.39 (≈ 0.932 µM) | 0.2 (≈ 0.478 µM) | 0.39 (≈ 0.932 µM) | 0.39 (≈ 0.932 µM) | 0.39 (≈ 0.932 µM) | 0.2 (≈ 0.478 µM) | 0.39 (≈ 0.932 µM) | 1.56 (≈ 3.73 µM) | 3.1 (≈ 7.41 µM) | 3.1 (≈ 7.41 µM) | – | – | CN1CCN(c2nc3c(cc2F)c(=O)c(C(=O)O)cn3-c2ccc(F)cc2F)CC1 | – | – | – | – | –
5 | 0.39 (≈ 1.01 µM) | 0.05 (≈ 0.129 µM) | 0.5 (≈ 1.29 µM) | 0.05 (≈ 0.129 µM) | 0.1 (≈ 0.259 µM) | 0.1 (≈ 0.259 µM) | 0.1 (≈ 0.259 µM) | 0.1 (≈ 0.259 µM) | 0.2 (≈ 0.518 µM) | 0.2 (≈ 0.518 µM) | 0.1 (≈ 0.259 µM) | 0.1 (≈ 0.259 µM) | 0.06 (≈ 0.155 µM) | NC1CCN(c2nc3c(cc2F)c(=O)c(C(=O)O)cn3-c2ccc(F)cc2)C1 (stereo not drawn) | 18.2 | 0.5 | 1.6 | 7.4 | –
6 | 6.2 (≈ 15.5 µM) | 0.05 (≈ 0.125 µM) | 0.39 (≈ 0.974 µM) | 0.02 (≈ 0.05 µM) | 0.2 (≈ 0.5 µM) | 12.5 (≈ 31.2 µM) | 0.78 (≈ 1.95 µM) | 0.78 (≈ 1.95 µM) | 3.1 (≈ 7.74 µM) | 1.56 (≈ 3.9 µM) | 1.56 (≈ 3.9 µM) | – | – | CC1CN(c2nc3c(cc2F)c(=O)c(C(=O)O)cn3-c2ccc(F)cc2)CCN1 (stereo not drawn) | – | – | – | – | –

Row | SMILES | MIC (Enterococcus faecium) [µg/mL] | MIC (Escherichia coli) [µg/mL] | MIC (Staphylococcus aureus [1]) [µg/mL] | MIC (Klebsiella pneumoniae) [µg/mL] | MIC (Acinetobacter sp.) [µg/mL] | MIC (Klebsiella aerogenes) [µg/mL] | MIC (Staphylococcus aureus [3]) [µg/mL] | MIC [4] [µg/mL] | MIC (Streptococcus pyogenes) [µg/mL] | MIC (Pseudomonas aeruginosa [5]) [µg/mL] | MIC (Pseudomonas aeruginosa [6]) [µg/mL] | MIC (Mus musculus [9]) [µg/mL] | MIC (Mus musculus [11]) [µg/mL] | ED50 (Mus musculus [7]) [mg/kg] | ED50 (Mus musculus [8]) [mg/kg] | ED50 (Mus musculus [10]) [mg/kg] | ED50 (Mus musculus [12]) [mg/kg] | further results
7 | O=C(O)c1cn(-c2ccc(F)cc2F)c2nc(N3CCNCC3)c(F)cc2c1=O | 0.78 (≈ 1.93 µM) | 0.05 (≈ 0.124 µM) | 0.2 (≈ 0.495 µM) | 0.05 (≈ 0.124 µM) | 0.39 (≈ 0.965 µM) | 0.2 (≈ 0.495 µM) | 0.2 (≈ 0.495 µM) | 0.39 (≈ 0.965 µM) | 0.78 (≈ 1.93 µM) | 0.39 (≈ 0.965 µM) | 0.39 (≈ 0.965 µM) | 0.39 (≈ 0.965 µM) | 0.12 (≈ 0.297 µM) | 7 | 0.6 | 2.4 | 4.6 | –
